Measured values published in ChEMBL document CHEMBL4304739, “Discovery of 3-(Indol-5-yl)-indazole Derivatives as Novel Myeloid Differentiation Protein 2/Toll-like Receptor 4 Antagonists for Treatment of Acute Lung Injury” (J Med Chem, 2019).
Activity calls are given as the source filed them.

Tests used:
[1] = tested on: Tyrosine-protein kinase ABL1 (Homo sapiens), P00519 [T315I]; test: Inhibition of human phosphorylated ABL1 T315I mutant (S229 to K512 residues) expressed in mammalian expression system at 1 uM by Kinomescan method
Summary of the method: (§1)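 KINOMEscan competition binding screen at 1 μM compound. Results reported as % of control = (test − positive control)/(DMSO negative control − positive control) × 100, where lower values mean stronger hits.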

[2] = molecular target: Cyclin-dependent kinase 7 (Homo sapiens) (UniProt P50613); test: Inhibition of wild-type human full length CDK7 (M1 to L344 residues) expressed in mammalian expression system at 1 uM by Kinomescan method; summary of the method: as §1
[3] = molecular target: Receptor-type tyrosine-protein kinase FLT3 (Homo sapiens) (UniProt P36888); test: Inhibition of wild-type human partial length FLT3 (V592 to Y969 residues) expressed in bacterial expression system at 1 uM by Kinomescan method
Summary of the method: (§2)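 Binding-competition screen on the KINOMEscan platform, run by the provider, with the test compound at 1 μM. Readout is percent of control: (test signal − positive control signal)/(negative control signal − positive control signal) × 100. The DMSO negative control is set as 100% Ctrl and a control compound as 0% Ctrl. Lower values mean stronger hits.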

Mus musculus [4] = test: Antiinflammatory activity in LPS-induced C57BL/6 mouse model of acute lung injury assessed as reduction in TNFalpha mRNA level at 10 mg/kg, iv pretreated for 15 mins followed by LPS stimulation and measured after 6 hrs by SYBR green staining-based qRT-PCR analysis; type: functional, organism-based
Summary of the method: (§3)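 Total lung RNA extracted, with DNase I removal of residual DNA. Quantitative PCR with mouse gene primers; each gene normalized to β-actin. C57BL/6 mice given compound iv 15 min before intraperitoneal LPS (20 mg/kg) and killed at 6 h.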

[5] = molecular target: Insulin-like growth factor 1 receptor (Homo sapiens) (UniProt P08069); test: Inhibition of wild-type human partial length IGF1R (L972 to D1294 residues) expressed in bacterial expression system at 1 uM by Kinomescan method; summary of the method: as §2
[6] = molecular target: Platelet-derived growth factor receptor beta (Homo sapiens) (UniProt P09619); test: Inhibition of wild-type human partial length PDGFRB (V582 to Y1009 residues) expressed in bacterial expression system at 1 uM by Kinomescan method; summary of the method: as §2
[7] = molecular target: Hepatocyte growth factor receptor (Homo sapiens) (UniProt P08581); test: Inhibition of wild-type human partial length MET (D1010 to S1367 residues) expressed in bacterial expression system at 1 uM by Kinomescan method; summary of the method: as §2
[8] = molecular target: Receptor tyrosine-protein kinase erbB-4 (Homo sapiens) (UniProt Q15303); test: Inhibition of wild-type human partial length ERBB4 (L690 to K994 residues) expressed in bacterial expression system at 1 uM by Kinomescan method; summary of the method: as §2
[9] = molecular target: RAF proto-oncogene serine/threonine-protein kinase (Homo sapiens) (UniProt P04049); test: Inhibition of wild-type human partial length RAF1 (I330 to T640 residues) expressed in bacterial expression system at 1 uM by Kinomescan method; summary of the method: as §2
Mus musculus [10] = test: Antiinflammatory activity in LPS-induced C57BL/6 mouse model of acute lung injury assessed as reduction in IL1beta mRNA level at 10 mg/kg, iv pretreated for 15 mins followed by LPS stimulation and measured after 6 hrs by SYBR green staining-based qRT-PCR analysis; type: functional, organism-based; summary of the method: as §3
[11] = molecular target: Proto-oncogene tyrosine-protein kinase Src (Homo sapiens) (UniProt P12931); test: Inhibition of wild-type human partial length SRC (L240 to L536 residues) expressed in bacterial expression system at 1 uM by Kinomescan method
Summary of the method: (§4)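 Single-concentration screen at 1 μM on the KINOMEscan panel (98 kinases), run by the platform provider. Results are given as percent of control: % Ctrl = [(test signal − positive control signal)/(negative control signal − positive control signal)] × 100. DMSO serves as negative control (100% Ctrl) and a control compound as positive control (0% Ctrl). Lower values mean stronger binding hits.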

[12] = molecular target: Mitogen-activated protein kinase 8 (Homo sapiens) (UniProt P45983); test: Inhibition of wild-type human full length JNK1 (M1 to Q384 residues) expressed in mammalian expression system at 1 uM by Kinomescan method; summary of the method: as §1
[13] = molecular target: Vascular endothelial growth factor receptor 2 (Homo sapiens) (UniProt P35968); test: Inhibition of wild-type human partial length VEGFR2 (R787 to P1253 residues) expressed in mammalian expression system at 1 uM by Kinomescan method; summary of the method: as §4
[14] = molecular target: Glycogen synthase kinase-3 beta (Homo sapiens) (UniProt P49841); test: Inhibition of wild-type human full length GSK3B (M1 to T433 residues) expressed in mammalian expression system at 1 uM by Kinomescan method; summary of the method: as §1
[15] = molecular target: Bone morphogenetic protein receptor type-2 (Homo sapiens) (UniProt Q13873); test: Inhibition of wild-type human partial length BMPR2 (R179 to Q526 residues) expressed in mammalian expression system at 1 uM by Kinomescan method; summary of the method: as §2
Mus musculus [16] = test: Antiinflammatory activity in LPS-induced C57BL/6 mouse model of acute lung injury assessed as reduction in F4/80 positive macrophage at 5 to 10 mg/kg, iv pretreated for 15 mins followed by LPS stimulation and measured after 6 hrs by ABC/hematoxylin staining-based immunohistochemistry analysis; type: functional, organism-based
Summary of the method: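 Male C57BL/6 mice (18−22 g; n=8 per group). Compound in 0.1% CMC-Na given by tail vein injection 15 min before intraperitoneal LPS (20 mg/kg); controls received saline. Mice were sacrificed 6 h after LPS, and serum and lung tissue were collected.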

[17] = molecular target: Serine/threonine-protein kinase pim-1 (Homo sapiens) (UniProt P11309); test: Inhibition of wild-type human partial length PIM1 (A15 to K313 residues) expressed in bacterial expression system at 1 uM by Kinomescan method; summary of the method: as §2
[18] = molecular target: Tyrosine-protein kinase ABL1 (Homo sapiens) (UniProt P00519); test: Inhibition of wild-type human non-phosphorylated ABL1 (S229 to K512 residues) expressed in mammalian expression system at 1 uM by Kinomescan method; summary of the method: as §1
[19] = molecular target: Dual specificity mitogen-activated protein kinase kinase 2 (Homo sapiens) (UniProt P36507); test: Inhibition of wild-type human full length MEK2 (M1 to V400 residues) expressed in mammalian expression system at 1 uM by Kinomescan method; summary of the method: as §1
Peritoneal macrophage = test: Cytotoxicity against ICR mouse peritoneal macrophages assessed as reduction in cell viability at 10 uM measured after 24 hrs by MTT assay; type: cell-based
Summary of the method: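 Peritoneal macrophages from ICR mice, 2.0×10^4 cells/well in DMEM with 10% FBS. Cells exposed to compound for 24 h, then MTT (5 mg/ml in 0.9% NaCl) added for 4 h at 37 °C in 5% CO2. Absorbance read at 490 nm; final DMSO 0.1%.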

O=C(Nc1ccc2[nH]nc(-c3ccc4[nH]ccc4c3)c2c1)c1c(Cl)cccc1Cl
active: Activity (Mus musculus [4]) | Activity (Mus musculus [10]) | Activity (Mus musculus [16])
inactive: inhibition [1] | inhibition [2] | inhibition [3] | inhibition [5] | inhibition [6] | inhibition [7] | inhibition [8] | inhibition [9] | inhibition [11] | inhibition [12] | inhibition [13] | inhibition [14] | inhibition [15] | inhibition [17] | inhibition [18] | inhibition [19]
Non-Toxic: Activity (Peritoneal macrophage)
